Laboratory results published in ChEMBL document CHEMBL3351594, “Cytotoxic dimeric epipolythiodiketopiperazines from the ascomycetous fungus Preussia typharum” (J Nat Prod, 2014).
Active and inactive are the calls of the source. No cut-off for these calls is given here.

Columns and labels:
MIA PaCa-2 = test: Cytotoxicity against human MIAPaCa2 cells up to 30 uM after 24 hrs by MTT assay; assay type: functional, cell-based
[1] = Cytotoxicity against human MIAPaCa2 cells after 24 hrs by MTT assay; assay type: functional, cell-based; conditions: MIA PaCa-2, 24 h
mTORC1 (Homo sapiens) = mTORC1 (Homo sapiens) (UniProt P42345+Q8N122+Q9BVC4); conditions: HeLa, 100 nM
Sequence of mTORC1 (Homo sapiens) (Q8N122 whole entry, looked up, other chains not shown): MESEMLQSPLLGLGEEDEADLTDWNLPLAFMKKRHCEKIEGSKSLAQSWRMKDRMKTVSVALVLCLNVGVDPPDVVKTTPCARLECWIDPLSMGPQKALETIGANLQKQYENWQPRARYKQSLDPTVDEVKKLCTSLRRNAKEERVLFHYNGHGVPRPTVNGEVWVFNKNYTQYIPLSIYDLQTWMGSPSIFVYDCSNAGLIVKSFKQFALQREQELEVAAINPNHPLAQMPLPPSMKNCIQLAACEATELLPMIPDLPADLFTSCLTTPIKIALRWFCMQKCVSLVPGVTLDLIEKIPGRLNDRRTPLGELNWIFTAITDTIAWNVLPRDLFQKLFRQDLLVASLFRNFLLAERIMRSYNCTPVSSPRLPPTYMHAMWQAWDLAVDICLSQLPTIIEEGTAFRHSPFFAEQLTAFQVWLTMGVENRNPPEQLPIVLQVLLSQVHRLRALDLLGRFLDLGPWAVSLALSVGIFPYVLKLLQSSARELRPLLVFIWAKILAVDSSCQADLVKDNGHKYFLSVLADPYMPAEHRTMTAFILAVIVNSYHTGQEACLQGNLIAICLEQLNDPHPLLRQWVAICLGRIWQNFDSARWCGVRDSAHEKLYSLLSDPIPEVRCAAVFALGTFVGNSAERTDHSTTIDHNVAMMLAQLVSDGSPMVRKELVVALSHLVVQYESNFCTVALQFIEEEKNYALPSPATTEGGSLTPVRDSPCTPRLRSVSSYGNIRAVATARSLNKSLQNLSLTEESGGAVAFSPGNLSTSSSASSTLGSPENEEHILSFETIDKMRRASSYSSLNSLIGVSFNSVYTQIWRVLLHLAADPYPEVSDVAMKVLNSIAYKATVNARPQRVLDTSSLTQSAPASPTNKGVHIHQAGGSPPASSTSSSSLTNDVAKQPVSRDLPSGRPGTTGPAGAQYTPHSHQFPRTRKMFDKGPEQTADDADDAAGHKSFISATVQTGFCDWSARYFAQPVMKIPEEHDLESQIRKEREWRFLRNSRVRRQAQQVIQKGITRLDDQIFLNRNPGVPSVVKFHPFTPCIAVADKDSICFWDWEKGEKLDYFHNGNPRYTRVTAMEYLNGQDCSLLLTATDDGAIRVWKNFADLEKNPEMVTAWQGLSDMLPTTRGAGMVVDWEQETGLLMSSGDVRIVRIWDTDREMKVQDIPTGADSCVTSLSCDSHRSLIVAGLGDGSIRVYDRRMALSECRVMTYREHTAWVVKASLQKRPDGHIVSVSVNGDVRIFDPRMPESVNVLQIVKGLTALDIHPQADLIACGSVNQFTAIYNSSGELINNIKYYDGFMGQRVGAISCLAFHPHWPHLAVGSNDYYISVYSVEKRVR
Sequence of mTORC1 (Homo sapiens) (Q9BVC4 whole entry, looked up, other chains not shown): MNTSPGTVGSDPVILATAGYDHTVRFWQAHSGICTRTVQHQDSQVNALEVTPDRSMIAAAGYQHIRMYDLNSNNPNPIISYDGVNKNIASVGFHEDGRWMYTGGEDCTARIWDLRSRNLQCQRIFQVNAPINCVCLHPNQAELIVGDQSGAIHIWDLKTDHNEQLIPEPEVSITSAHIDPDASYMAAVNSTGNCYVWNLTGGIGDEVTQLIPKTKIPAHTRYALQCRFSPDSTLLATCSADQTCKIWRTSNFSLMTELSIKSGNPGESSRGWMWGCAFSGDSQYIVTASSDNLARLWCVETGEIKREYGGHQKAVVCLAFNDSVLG

[2] = Cytotoxicity against human SKOV3 cells by SRB method; assay type: functional; conditions: SK-OV-3
Procedure, shortened: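 SRB assay in SK-OV-3 cells; percent cell growth per Boyd et al.; GI50, TGI and LC50 fitted from dose–response curves of percent growth; mean ± SE, n = 3 or 4 independent experiments.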

[3] = Cytotoxicity against human P-gp expressing SKOV3-M6/6 cells by SRB assay; assay type: functional
Procedure, shortened: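 SRB assay in SK-OV-3/MDR-1-6/6 cells, a single-cell clone of SKOV-3/MDR1 (P-gp). Percent cell growth follows Boyd et al. GI50 was derived from dose–response curves of percent growth. Results are mean ± SE of n = 3 or 4 independent experiments. Relative resistance is calculated against parental SK-OV-3.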

SK-OV-3 = test: Resistance ratio of GI50 for human P-gp expressing SKOV3-M6/6 cells to GI50 for human SKOV3 cells; assay type: functional
Procedure, shortened: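 SRB assay in SK-OV-3 and its P-gp/MDR1 single-cell clone SK-OV-3/MDR-1-6/6; GI50 from percent growth dose–response curves, n = 3 or 4 independent experiments; relative resistance taken as ratio of GI50 in the MDR line to parental.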

Row | SMILES | Activity (MIA PaCa-2) | IC50 [1] [nM] | also measured
1 | CS[C@@]1(C(C)C)C(=O)N2[C@H]3N(C)c4ccccc4[C@@]3(C34c5ccccc5N[C@H]3N3C(=O)[C@@](CO)(SC)N(C)C(=O)[C@]3(SC)[C@H]4O)[C@H](O)[C@]2(SC)C(=O)N1C (stereo not given in full) | inactive |  | 
2 | CC(C)[C@@]12SS[C@]3(C(=O)N1C)[C@@H](O)[C@]1(C45c6ccccc6N[C@H]4N4C(=O)[C@]6(CO)SSSS[C@]4(C(=O)N6C)[C@H]5O)c4ccccc4N[C@@H]1N3C2=O (stereo not given in full) |  | 43.1 | 
3 | CC(C)[C@@]12SS[C@]3(C(=O)N1C)[C@@H](O)[C@]1(C45c6ccccc6N[C@H]4N4C(=O)[C@@]6(CO)SSSS[C@@]4(C(=O)N6C)[C@H]5O)c4ccccc4N[C@@H]1N3C2=O (stereo not given in full) |  | 9.1 | 
4 | CO[C@H]1C[C@@H]2CC[C@@H](C)[C@@](O)(O2)C(=O)C(=O)N2CCCC[C@H]2C(=O)O[C@H]([C@H](C)C[C@@H]2CC[C@@H](O)[C@H](OC)C2)CC(=O)[C@H](C)/C=C(\C)[C@@H](O)[C@@H](OC)C(=O)[C@H](C)C[C@H](C)/C=C/C=C/C=C/1C |  |  | inhibition (mTORC1 (Homo sapiens)): Active
5 | CS[C@@]1(C(C)C)C(=O)N2[C@H]3Nc4ccccc4[C@@]3(C34c5ccccc5N(C)[C@H]3N3C(=O)[C@@](CO)(SC)N(C)C(=O)[C@]3(SC)[C@H]4O)[C@H](O)[C@]2(SC)C(=O)N1C (stereo not given in full) | inactive |  | 
6 | CC(=O)O[C@H]1C(=O)[C@@]2(C)[C@H]([C@H](OC(=O)c3ccccc3)[C@]3(O)C[C@H](OC(=O)[C@H](O)[C@@H](NC(=O)c4ccccc4)c4ccccc4)C(C)=C1C3(C)C)[C@]1(OC(C)=O)CO[C@@H]1C[C@@H]2O [PACLITAXEL] |  |  | GI50 [2]: 4.7 nM; GI50 [3]: 600 nM; Ratio (SK-OV-3): 127
7 | CS[C@@]1(C(C)C)C(=O)N2[C@H]3Nc4ccccc4[C@@]3(C34c5ccccc5N[C@H]3N3C(=O)[C@@](CO)(SC)N(C)C(=O)[C@]3(SC)[C@H]4O)[C@H](O)[C@]2(SC)C(=O)N1C (stereo not given in full) | inactive |  | 
8 | CC(C)[C@@]12SS[C@]3(C(=O)N1C)[C@@H](O)[C@]1(C45c6ccccc6N[C@H]4N4C(=O)[C@]6(CO)SS[C@]4(C(=O)N6C)[C@H]5O)c4ccccc4N[C@@H]1N3C2=O (stereo not given in full) |  | 33.6 | 
